Measured values collected from several papers.
Lines come from different studies, so protocols differ.

| SMILES | target or system | test | system | setting | measurement | value |
| --- | --- | --- | --- | --- | --- | --- |
| CN/C(=N/CCSCc1nc[nH]c1C)NC#N |  | metabolic stability | human, hepatocytes | 0.5 µM, pH 7.4 | hepatocyte CLint | 2.15 µL/min/10⁶ cells |
| CC1(F)CN(C(=O)Cn2c(=O)c(C(=O)NCc3ccc(Cl)cc3)cc3nc(N4CCNC4=O)cnc32)C1 | B-95-8 | cell growth or viability, ATP luminescence |  | 5 days | CC50 | 3.59 µM |
| Cc1ccc(Cn2cc(C(=O)NN)c(=O)c3cc(Oc4ccccc4)ccc32)cc1 |  | metabolic stability | male rat, liver microsomes | 1 µM | microsomal CLint | < 11.6 µL/min/mg |
| COC(=O)COc1c(Cc2cc(C(C)(C)CC(C)(C)C)cc(-n3nc4ccccc4n3)c2OCC(=O)OC)cc(C(C)(C)CC(C)(C)C)cc1-n1nc2ccccc2n1 | MCF7 | cell growth or viability, MTT |  | 10 µM, 48 h | viability | 4.9% |
| CC(=O)OC[C@H]1O[C@@H]([Se]Cc2ccc3ccccc3n2)[C@H](OC(C)=O)[C@@H](OC(C)=O)[C@@H]1OC(C)=O | THP-1 | cell growth or viability, WST-1 |  | 24 h | CC50 | ~50 µM |
| Cn1nc2c(=O)n(C3CC3)ncc2c1[C@](O)(c1cnc(C(F)(F)F)c(Cl)c1)C(F)(F)F |  | metabolic stability | male Sprague-Dawley rat, hepatocytes | 0.5 µM, pH 7.4 | hepatocyte CLint | 0.9 µL/min/10⁶ cells |
| CN1CCN(c2cnc3c(cc(C(=O)NCc4ccc(Cl)cc4)c(=O)n3CC(=O)N3CC(C)(F)C3)n2)C1=O | B-95-8 | cell growth or viability, ATP luminescence |  | 5 days | CC50 | 4.61 µM |
| COc1ccc2c(C[Se][C@@H]3O[C@H](CO)[C@H](O)[C@H](O)[C@H]3O)cc(=O)oc2c1 | THP-1 | cell growth or viability, WST-1 |  | 24 h | CC50 | > 100 µM |
